Experimental data collected from several papers.
≈ marks a conversion by molar mass, not a printed value.

SMILES	organism	assay	test system	setting	quantity	result
O=C(Nc1cccc(-c2cc(C(=O)O)no2)c1)Nc1ccc(Cl)c(Cl)c1	Acinetobacter baumannii	microbial growth, broth dilution	BAA1605	–	MIC	> 64 µg/mL
O=C(NN1C(=O)CSC12CCC(c1ccccc1)CC2)c1[nH]c2ccc(Cl)cc2c1-c1ccccc1 (stereo not shown)	Enterovirus B	viral replication, inhibitor	Vero, B4	–	EC50	> 100 µM
COc1nc(N)nc2c1ncn2[C@@H]1O[C@H](COP(=O)(N[C@@H](C)C(=O)OCC(C)(C)C)Oc2cccc3ccccc23)[C@@H](O)[C@@]1(C)O (stereo partly shown)	Hepatitis C virus	viral replication, inhibitor	GETYPE1A	96 h, replicon	EC90	0.004 µM
CC1SC2(CCC(c3ccccc3)CC2)N(NC(=O)c2[nH]c3ccc(Cl)cc3c2-c2ccccc2)C1=O (stereo not shown)	Enterovirus B	viral replication, inhibitor	Vero, B4	–	EC50	> 100 µM
COC(=O)c1cc(-c2cccc(NC(=O)Nc3ccccc3)c2)on1	Acinetobacter baumannii	microbial growth, broth dilution	BAA1605	–	MIC	> 64 µg/mL
Cc1cc(/C=C2\Sc3ccccc3N2CCCN2CCCCC2)c2ccccc2[n+]1C.[I-]	Acinetobacter baumannii	microbial growth, broth dilution	ATCC19606	drug-resistant strain	MIC	64 µg/mL
CC(C)(CO)C(=O)SCCOP(=O)(NCc1ccccc1)OC[C@H]1O[C@@H](n2cnc3c(=O)[nH]c(N)nc32)[C@](C)(O)[C@@H]1O (mixture of isomers)	Hepatitis C virus	viral replication, inhibitor	Huh-7, GETYPE1	replicon	EC90	0.9 µM
CC1CCN(CCCN2/C(=C/c3cc[n+](C)c4ccccc34)Sc3ccccc32)CC1.[I-]	Acinetobacter baumannii	microbial growth, broth dilution	ATCC19606	drug-resistant strain	MIC	16 µg/mL
CC(C)S(=O)(=O)n1c(N)nc2ccc(/C(=N/O)c3ccccc3)cc21	Enterovirus B	viral replication, inhibitor	Vero 76, B3	–	EC50	< 0.01 µM
COC(=O)c1cc(-c2cccc(NC(=O)Nc3c(C)cccc3C)c2)on1	Acinetobacter baumannii	microbial growth, broth dilution	BAA1605	–	MIC	> 64 µg/mL
Cc1c(NN=C(C#N)C2=NC(=O)CS2)c(=O)n(-c2ccccc2)n1C	Acinetobacter baumannii	microbial growth, well diffusion	–	100000 µg/mL	inhibition zone	27 mm
CCCCCCNC(=S)Nc1cccc(-c2cc(C(=O)OC)no2)c1	Acinetobacter baumannii	microbial growth, broth dilution	BAA1605	–	MIC	> 64 µg/mL
CC1CCCC2(C1)SC(C)C(=O)N2NC(=O)c1[nH]c2ccc(Cl)cc2c1-c1ccccc1 (stereo not shown)	Enterovirus B	viral replication, inhibitor	Vero, B4	–	EC50	> 100 µM
COC(=O)c1cc(-c2cccc(NC(=O)Nc3cccc(C(F)(F)F)c3)c2)on1	Acinetobacter baumannii	microbial growth, broth dilution	BAA1605	–	MIC	> 64 µg/mL
CC1(C)S[C@@H]2[C@H](NC(=O)[C@H](N)c3ccccc3)C(=O)N2[C@H]1C(=O)O	Acinetobacter baumannii	microbial growth, broth dilution	ATCC19606	drug-resistant strain	MIC	64 µg/mL (≈ 183 µM)
COC(=O)c1cc(-c2cccc(NC(=O)Nc3ccc(Cl)cc3)c2)on1	Acinetobacter baumannii	microbial growth, broth dilution	BAA1605	–	MIC	> 64 µg/mL
CCC1CCC2(CC1)SC(C)C(=O)N2NC(=O)c1[nH]c2ccc(Cl)cc2c1-c1ccccc1 (stereo not shown)	Enterovirus B	viral replication, inhibitor	Vero, B4	–	EC50	> 100 µM
COC(=O)c1cc(-c2cccc(NC(=O)Nc3ccc(F)c(F)c3)c2)on1	Acinetobacter baumannii	microbial growth, broth dilution	BAA1605	–	MIC	> 64 µg/mL
C=C1CC[C@H](O)C/C1=C/C=C1\CCC[C@]2(C)[C@@H]([C@H](C)CCCC(C)C)CC[C@@H]12	Hepatitis C virus	viral replication, inhibitor, luciferase	BM4-5, GETYPE1B	72 h, replicon	EC50	6.1 µM
C[n+]1c(/C=C/c2c[nH]c3ccccc23)cc(/C=C2\Sc3ccccc3N2CCCN2CCOCC2)c2ccccc21.[I-]	Acinetobacter baumannii	microbial growth, broth dilution	ATCC19606	drug-resistant strain	MIC	> 64 µg/mL
NC(=O)c1ncn([C@@H]2O[C@H](CO)[C@@H](O)[C@H]2O)n1	Enterovirus B	viral replication, inhibitor	Vero, B4	–	EC50	> 250 µM
C=C1CC[C@H](O)C/C1=C/C=C1\CCC[C@]2(C)[C@@H]([C@H](C)/C=C/[C@H](C)C(C)C)CC[C@@H]12	Hepatitis C virus	viral replication, inhibitor, luciferase	GETYPE2A	5 days, replicon	EC50	13 µM
CCCC1CCC2(CC1)SCC(=O)N2NC(=O)c1[nH]c2ccc(Cl)cc2c1-c1ccccc1 (stereo not shown)	Enterovirus B	viral replication, inhibitor	Vero, B4	–	EC50	> 100 µM
COC(=O)c1cc(-c2cccc(NC(=O)Nc3cc(OC)ccc3OC)c2)on1	Acinetobacter baumannii	microbial growth, broth dilution	BAA1605	–	MIC	> 64 µg/mL
CC1CCCC2(C1)SCC(=O)N2NC(=O)c1[nH]c2ccc(Cl)cc2c1-c1ccccc1 (stereo not shown)	Enterovirus B	viral replication, inhibitor	Vero, B4	–	EC50	> 100 µM
C[n+]1c(/C=C/c2ccc(O)cc2)cc(/C=C2\Sc3ccccc3N2CCCN2CCCC2)c2ccccc21.[I-]	Acinetobacter baumannii	microbial growth, broth dilution	ATCC19606	drug-resistant strain	MIC	> 64 µg/mL
CCC1CCC2(CC1)SCC(=O)N2NC(=O)c1[nH]c2ccc(Cl)cc2c1-c1ccccc1 (stereo not shown)	Enterovirus B	viral replication, inhibitor	Vero, B4	–	EC50	> 100 µM
C=C1/C(=C\C=C2/CCC[C@]3(C)[C@@H]([C@H](C)CCCC(C)(C)O)CC[C@@H]23)C[C@@H](O)C[C@@H]1O	Hepatitis C virus	viral replication, inhibitor, luciferase	BM4-5, GETYPE1B	72 h, replicon	EC50	3.19 µM
